Three molecules from ChEMBL document CHEMBL4402517, “Rational modification of Mannich base-type derivatives as novel antichagasic compounds: Synthesis, in vitro and in vivo evaluation” (Bioorg Med Chem, 2019) can be followed below.

By IC50 is commonly meant the concentration needed to halve the response being measured.

Calls of active or inactive are those of the source. The calls are words filed in the database; no cut-off is given here.

Data set [1] deals with Trypanosoma cruzi. The experiment in a line: Antitrypanosomal activity against Trypanosoma cruzi TINF/CH/1956/Tulahuen;DTU 6 epimastigotes measured after 72 hrs by Neubauer hemocytometer. It counts as functional, organism-based. The note with it: TINF/CH/1956/Tulahuen;DTU 6, 72 h.
The subject of data set [2] is Trypanosoma cruzi. The experiment in a line: Antitrypanosomal activity against Trypanosoma cruzi MHOM/Pe/2011/Arequipa;DTU 5 bloodstream trypomastigote infected in BALB/c mouse assessed as parasite-free adipose tissue in acute phase at 20 mg/kg/day, po administered for 5 consecutive days starting from day 8 post infection followed by cyclophosphamide induced immunosuppression on day 80 post infection measured after day 100 post infection by PCR method relative to control. In kind it is functional. Summed up:
(§1)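 Female BALB/c mice (10–12 weeks, three per group) were infected i.p. with 5 × 10^5 Arequipa bloodstream trypomastigotes. Dosing was oral, 20 mg/kg/day for 5 days, as a suspension in 5% DMSO/0.5% HPMC. Cyclophosphamide 200 mg/kg i.p. was given at day 80 pi. At necropsy (day 100) tissues were tested by PCR on the splice leader region (primers TC/TC1, 300 bp). Scored as x/3 mice positive.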

For data set [3], the system named is Trypanosoma cruzi. The data set is described as follows: Antitrypanosomal activity against Trypanosoma cruzi MHOM/Pe/2011/Arequipa;DTU 5 bloodstream trypomastigotes infected in BALB/c mouse assessed as reduction in serum Ig-G level in chronic phase at 20 mg/kg/day, po administered for 5 consecutive days starting from day 70 post infection measured at day 76 post infection by ELISA. In kind it is functional, organism-based. Summed up: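 Sera came from infected BALB/c mice (three per group) dosed orally at 20 mg/kg/day for 5 days. Sampling points: 2 days after treatment, the day before immunosuppression (acute only) and necropsy day. Anti-T. cruzi IgG was measured by indirect ELISA using parasite Fe-SOD as antigen, read as OD at 492 nm.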
On the technique in general: An ELISA detects its analyte on a solid surface through an enzyme-linked reagent.

Data set [4] concerns Trypanosoma cruzi. The data set is described as follows: Antitrypanosomal activity against Trypanosoma cruzi MHOM/Pe/2011/Arequipa;DTU 5 epimastigote assessed as inhibition of DNA and RNA levels at IC50 measured after 72 hrs by acridine orange staining based flow cytometry relative to control. It counts as functional. Further details: scale not given: the % may be the effect or the level left. An outline of the steps:
(§2)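 They were stained with rhodamine 123 or acridine orange and analysed by flow cytometry. Index of variation = (TM−CM)/CM, from median fluorescence of treated (TM) and untreated (CM) parasites.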
(A flow cytometer gives signals particle by particle.)

In data set [5] the test system is Trypanosoma cruzi. The experiment in a line: Antitrypanosomal activity against Trypanosoma cruzi MHOM/Pe/2011/Arequipa;DTU 5 bloodstream trypomastigote infected in BALB/c mouse assessed as parasite-free oesophagus in acute phase at 20 mg/kg/day, po administered for 5 consecutive days starting from day 8 post infection followed by cyclophosphamide induced immunosuppression on day 80 post infection measured after day 100 post infection by PCR method relative to control. In kind it is functional. An outline of the steps: as §1

The test system of data set [6] is Trypanosoma cruzi. The data set is described as follows: Antitrypanosomal activity against Trypanosoma cruzi MHOM/Pe/2011/Arequipa;DTU 5 bloodstream trypomastigote infected in BALB/c mouse assessed as parasite-free adipose tissue in chronic phase at 20 mg/kg/day, po administered for 5 consecutive days starting from day 70 post infection followed by cyclophosphamide induced immunosuppression on day 80 post infection measured after day 100 post infection by PCR method relative to control. It counts as functional. Summed up:
as §1

The subject of data set [7] is Trypanosoma cruzi. The data set is described as follows: Antitrypanosomal activity against Trypanosoma cruzi MHOM/Pe/2011/Arequipa;DTU 5 epimastigote assessed as depolarization of mitochondrial membrane at IC50 measured after 72 hrs by rhodamine 123 and acridine orange staining based flow cytometry relative to control. In kind it is functional. An outline of the steps:
as §2

In data set [8] the test system is Trypanosoma cruzi. The data set is described as follows: Antitrypanosomal activity against Trypanosoma cruzi MHOM/Pe/2011/Arequipa;DTU 5 epimastigote assessed as effect on glycerol excretion at IC50 after 72 hrs by H NMR method relative to control. It counts as functional, organism-based. An outline of the steps: (§3)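 Cells were spun at 800 × g for 10 min and culture supernatants analysed by 1H NMR. Catabolite peaks were expressed as % variation versus untreated parasites.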

The subject of data set [9] is Trypanosoma cruzi. The data set is described as follows: Antitrypanosomal activity against Trypanosoma cruzi MHOM/Pe/2011/Arequipa;DTU 5 bloodstream trypomastigote infected in BALB/c mouse assessed as parasite-free brain in chronic phase at 20 mg/kg/day, po administered for 5 consecutive days starting from day 70 post infection followed by cyclophosphamide induced immunosuppression on day 80 post infection measured after day 100 post infection by PCR method relative to control. In kind it is functional. An outline of the steps:
as §1

Data set [10] has as its system Trypanosoma cruzi. The data set is described as follows: Antitrypanosomal activity against Trypanosoma cruzi MHOM/Pe/2011/Arequipa;DTU 5 bloodstream trypomastigote infected in BALB/c mouse assessed as parasite-free heart in chronic phase at 20 mg/kg/day, po administered for 5 consecutive days starting from day 70 post infection followed by cyclophosphamide induced immunosuppression on day 80 post infection measured after day 100 post infection by PCR method relative to control. It counts as functional. An outline of the steps:
as §1

The subject of data set [11] is Trypanosoma cruzi. The experiment in a line: Antitrypanosomal activity against Trypanosoma cruzi IRHOD/CO/2008/SN3;DTU 1 epimastigotes measured after 72 hrs by Neubauer hemocytometer. It counts as functional, organism-based. The conditions noted are these: IRHOD/CO/2008/SN3;DTU 1, 72 h.
Data set [12] has as its system Trypanosoma cruzi. The experiment in a line: Antitrypanosomal activity against Trypanosoma cruzi MHOM/Pe/2011/Arequipa;DTU 5 epimastigote assessed as effect on ethanol excretion at IC50 after 72 hrs by H NMR method relative to control. It counts as functional, organism-based. An outline of the steps:
as §3

Data set [13] can be described thus: Selectivity index, ratio of IC50 for African green monkey Vero cells to IC50 for Trypanosoma cruzi TINF/CH/1956/Tulahuen;DTU 6 amastigote forms. In kind it is toxicity. The conditions noted are these: read-out: Selectivity Index. Summed up:
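Vero cells (1 × 10^4/well) were infected with trypomastigotes at MOI 10:1 for 24 h and washed with PBS. They were then exposed to 3.1–50 µM for 72 h at 37 °C in 5% CO2, and amastigotes were counted after Giemsa staining. Triplicates in two determinations; nonlinear regression.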

The test system of data set [14] is Trypanosoma cruzi. The data set is described as follows: Antitrypanosomal activity against Trypanosoma cruzi MHOM/Pe/2011/Arequipa;DTU 5 bloodstream trypomastigote infected in BALB/c mouse assessed as parasite-free brain in acute phase at 20 mg/kg/day, po administered for 5 consecutive days starting from day 8 post infection followed by cyclophosphamide induced immunosuppression on day 80 post infection measured after day 100 post infection by PCR method relative to control. It counts as functional. An outline of the steps: as §1

For data set [15], the system named is Trypanosoma cruzi. The experiment in a line: Antitrypanosomal activity against Trypanosoma cruzi MHOM/Pe/2011/Arequipa;DTU 5 bloodstream trypomastigote infected in BALB/c mouse assessed as parasite-free oesophagus in chronic phase at 20 mg/kg/day, po administered for 5 consecutive days starting from day 70 post infection followed by cyclophosphamide induced immunosuppression on day 80 post infection measured after day 100 post infection by PCR method relative to control. It counts as functional. Summed up: as §1

Data set [16] concerns Trypanosoma cruzi. The data set is described as follows: Antitrypanosomal activity against Trypanosoma cruzi MHOM/Pe/2011/Arequipa;DTU 5 epimastigotes measured after 72 hrs by Neubauer hemocytometer. In kind it is functional, organism-based. The conditions noted are these: MHOM/Pe/2011/Arequipa;DTU 5, 72 h.
The test system of data set [17] is Trypanosoma cruzi. The data set is described as follows: Antitrypanosomal activity against Trypanosoma cruzi MHOM/Pe/2011/Arequipa;DTU 5 bloodstream trypomastigote infected in BALB/c mouse assessed as parasite-free bone marrow in chronic phase at 20 mg/kg/day, po administered for 5 consecutive days starting from day 70 post infection followed by cyclophosphamide induced immunosuppression on day 80 post infection measured after day 100 post infection by PCR method relative to control. It counts as functional. An outline of the steps:
as §1

As for `O=C(CCN1CCN(c2ccc(Cl)cc2)CC1)c1ccc(O)cc1`, the IC50 is 10.6 µM in the data set with Trypanosoma cruzi [1], 12.1 µM with Trypanosoma cruzi [11] and 18.6 µM with Trypanosoma cruzi [16]. The Activity in the data set with Trypanosoma cruzi [2] is listed as 50%; with Trypanosoma cruzi [4] it was -5.1%; with Trypanosoma cruzi [5], 50%; with Trypanosoma cruzi [6], 63%; with Trypanosoma cruzi [7], 67.6%; with Trypanosoma cruzi [9], 63%. Besides, the Activity in the data set with Trypanosoma cruzi [10] stood at 63%; in the data set on Trypanosoma cruzi [14] it was 50%; in the data set with Trypanosoma cruzi [15], 63%; with Trypanosoma cruzi [17] it was 63%. Also, the result with Trypanosoma cruzi [3], with Trypanosoma cruzi [8] and in the data set on Trypanosoma cruzi [12] was Active. In data set [13], the selectivity ratio was determined as 34.5.
In the case of `O=C(CCN1CCN(c2ccc(C(F)(F)F)cc2)CC1)c1ccc(O)cc1`, the values for the IC50 in the data set on Trypanosoma cruzi [1], in the data set with Trypanosoma cruzi [11] and with Trypanosoma cruzi [16] were 14.8 µM, 12.6 µM and 22.7 µM, respectively. The Activity in the data set on Trypanosoma cruzi [2] is reported as 13%; with Trypanosoma cruzi [4], -4.2%; in the data set with Trypanosoma cruzi [5], 13%; with Trypanosoma cruzi [6] it was 50%; in the data set on Trypanosoma cruzi [7] it was 54.4%; in the data set with Trypanosoma cruzi [9], 50%. For the same molecule, the Activity is 50% with Trypanosoma cruzi [10], 13% with Trypanosoma cruzi [14], 50% in the data set with Trypanosoma cruzi [15] and 50% in the data set on Trypanosoma cruzi [17]. For the same molecule, the outcome with Trypanosoma cruzi [3], with Trypanosoma cruzi [8] and with Trypanosoma cruzi [12] was Active. Further, the selectivity ratio in data set [13] amounted to 27.4.
With `O=C(Cn1ccnc1[N+](=O)[O-])NCc1ccccc1` [BENZNIDAZOLE], the results for the 50% inhibitory concentration (IC50) in the data set with Trypanosoma cruzi [1], in the data set on Trypanosoma cruzi [11] and with Trypanosoma cruzi [16] were 25.3 µM, 15.3 µM and 26.2 µM, respectively. Further, the Activity was 25% in the data set on Trypanosoma cruzi [2]; -4.7% with Trypanosoma cruzi [4]; 25% in the data set with Trypanosoma cruzi [5]; 38% in the data set with Trypanosoma cruzi [6]; 15.2% in the data set with Trypanosoma cruzi [7]; 38% with Trypanosoma cruzi [9]. In addition, the Activity came out at 38% in the data set on Trypanosoma cruzi [10], 25% in the data set with Trypanosoma cruzi [14], 38% with Trypanosoma cruzi [15] and 38% in the data set with Trypanosoma cruzi [17]. In addition, the outcome in the data set on Trypanosoma cruzi [3], with Trypanosoma cruzi [8] and in the data set on Trypanosoma cruzi [12] was Active. Further, in data set [13], the selectivity ratio was greater than 51.7.
